# Source: PMC13334530 (Nature neuroscience, 2026)
# Legend:
# [1] = test system: sarkosyl-insoluble Tau; assay: Sarkosyl fractionation of primary neurons, Tau immunoblot; assay type: cell-based, mouse; conditions: 12 hours; for Tau aggregation (sarkosyl-insoluble Tau) in primary neurons: Epoxomicin, MG132, iBEp 1 μM, Leupeptin 20 μM every two hours; for sarkosyl-insoluble Tau in primary WT mouse neurons: iBEp 1 μM, IgG-Epox […]
# [2] = target: catalytic proteasome subunits (Mus musculus, UniProt O55234+P70195+Q60692); assay type: binding; conditions: for targets bound (streptavidin enrichment / biotin pull-down, LC/MS): primary mouse neurons and mouse brain, Table S1
# [3] = target: Proteasome subunit β5 (Homo sapiens, UniProt P28074); assay: Proteasome subunit β5 activity assay; assay type: biochemical
# [4] = In vivo hippocampal injection dose-ranging; parameters: species or system mouse
# [5] = test system: intracellular ubiquitin conjugates and p62; assay: Immunoblots of ubiquitin conjugates and p62 in primary neurons; assay type: cell-based, mouse; conditions: primary WT neurons, immunoblot
# [6] = test system: Tau phosphorylation at S202/T205; assay: Immunocytochemistry for phosphorylated Tau in primary neurons; assay type: cell-based, mouse; conditions: primary hTau-KI hippocampal neurons, 12 hours
# [7] = test system: β-sheet containing aggregates; assay: Thioflavin S staining after stereotactic hippocampal injection; assay type: in vivo, mouse; conditions: hTau-KI mice, 72 hours, relative to contralateral controls
# [8] = test system: ubiquitin-proteasome reporter GFPu in primary hippocampal neurons; assay: GFPu degradation assay; assay type: cell-based, mouse; conditions: DIV14 primary neurons, 1 μM, 12-hour incubation
# Method in brief: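 Primary hippocampal neurons on coverslips co-transfected at DIV7 or DIV8 with Ub-G76V-GFP (0.5 μg/coverslip) and mCherry (0.1 μg/coverslip) using lipofectamine 2000, 4 h at 37 °C. At DIV14, 1 μM test compound for 12 h, then fixed and processed for immunocytochemistry. GFP+ cells counted per 100 cells; n=6 regions imaged per replicate, N=3 biological replicates.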
# [9] = test system: Tau phosphorylation; assay: Quantitative phosphoproteomics of treated primary neurons; assay type: cell-based; conditions: primary mouse neurons; sites correspond to human S202, T205, T217, S404
# [10] = test system: Tau phosphorylation at S202/T205; assay: Immunohistochemistry; assay type: in vivo, mouse; conditions: stereotactic injection, 72 hours, versus contralateral control
# [11] = test system: sarkosyl-insoluble Tau; assay: Sarkosyl fractionation of hippocampi after stereotactic injection; assay type: in vivo, mouse
# [12] = test system: Tau paired helical filaments; assay: Electron microscopy of sarkosyl-insoluble fractions of injected hippocampi; assay type: in vivo, mouse; conditions: hTau-KI mice, 72 hours after injection
# [13] = test system: primary mouse neurons; assay: Intracellular metabolite extraction from treated neurons; assay type: in vitro ADME; conditions: DIV14 cortical neurons, extracted intracellular metabolites, 1 pg limit of detection
# [14] = test system: surface Lrp1, GluR1 and neuroproteasomes; assay: Surface biotinylation of primary neurons treated with RAP; assay type: cell-based; conditions: primary mouse neurons
# Method in brief: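 Neurons were washed in cold PBSCM pH 8.0 and labelled with 0.5 mg/mL Sulfo-NHS-LC-Biotin in PBSCM, 4°C for 10 min. Labelling quenched with 50 mM glycine, two 10-min incubations at 4°C.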
# [15] = test system: neuroproteasome activity and sarkosyl-insoluble Tau; assay type: cell-based, mouse; conditions: primary WT neurons treated with RAP and a dose curve of iBEp
molecule,measurement,setting,value
Sulfo-MG132 [SulfoMG],sarkosyl-insoluble hTau in primary hTau-KI neurons,"[1]; 1 μM, immunoblot",induces similar partitioning of hTau into the sarkosyl-insoluble fraction as iBEp
same,Tau aggregation (sarkosyl-insoluble Tau) in primary neurons,[1],induces Tau aggregation
same,"targets bound (streptavidin enrichment / biotin pull-down, LC/MS)",[2],the catalytic proteasome subunits as well as some off-targets of MG132
same,activity as proteasome inhibitor,"[3]; dose curve, Suc-LLVY-AMC (Extended Data Fig. 3g)",active
same,potency relative to MG132,"[3]; proteasome, calpain and cathepsin L activity assays (Extended Data Fig. 3g,h)",less potent than MG132
Biotin-PEG24-Epoxomicin [iBEp],adverse physiological effects at selected concentration,[4]; 6.4 μM,without causing observable adverse physiological effects
same,inhibition of membrane-fraction proteasomes in vivo,[4]; 6.4 μM,detectable inhibition of membrane-fraction proteasomes
same,concentration inducing seizure activity,"[4]; 2 μL, mice",exceeding 12 μM
same,Tau aggregation (sarkosyl-insoluble Tau) in primary neurons,[1],induces Tau aggregation
same,sarkosyl-insoluble Tau in primary WT mouse neurons,[1]; immunoblot,significant increase
same,increase of total intracellular ubiquitin conjugates or p62 levels,[5],lack of both markers
same,Tau phosphorylation at S202/T205 in primary neurons,[6],significantly elevated
same,ThioS staining in CA1 region of hippocampi,[7],strong increase
same,accumulation of the ubiquitin-proteasome reporter GFPu,[8],did not cause accumulation
same,"Tau phosphorylation sites with time-dependent increase, of identified sites",[9],4 of 26
same,"targets bound (streptavidin enrichment / biotin pull-down, LC/MS)",[2],selectively targets catalytic proteasome subunits
same,bands differentially labeled versus DMSO (streptavidin blot),[2]; primary neurons treated 12 hours,only three bands differentially labeled
same,Tau phosphorylation at S202/T205 (AT8) in hippocampi of hTau-KI mice,[10],significantly elevated
same,sarkosyl-insoluble Tau in hippocampi from hTau-KI mice,"[11]; 2 μL of 6.4 μM into CA1, 72 hours, contralateral IIT-PEG24-Biotin, N=6",significant increase
same,sarkosyl-insoluble Tau signal in hippocampi from Tau-KO mice,"[11]; stereotactic injection, contralateral DMSO, N=3",no detectable signal
same,filaments in sarkosyl-insoluble fractions by negative stain EM,[12],Twisted filaments which resembled paired helical filaments (PHFs) were readily apparent
"CC[C@H](C)[C@H](NC(=O)[C@H]([C@@H](C)CC)N(C)C(C)=O)C(=O)N[C@H](C(=O)N[C@@H](CC(C)C)C(=O)[C@@]1(C)CO1)[C@@H](C)O [Epoxomicin, reference compound]",Tau aggregation (sarkosyl-insoluble Tau) in primary neurons,[1],does not
same,Tau phosphorylation at S202/T205 in primary neurons,[6],No Tau S202/T205 phosphorylation was detectable
same,permeability into primary mouse neurons by LC/MS-based metabolite profiling,[13],peak in Epox treated cells corresponds to Epoxomicin
same,Tau phosphorylation at S202/T205 (AT8) in hippocampi of hTau-KI mice,[10],No Tau S202/T205 phosphorylation was detectable
Biotin-PEG24-IleIleThr,sarkosyl-insoluble Tau in primary WT mouse neurons,[1]; immunoblot,No such signal
"RAP: pan-ApoE receptor antagonist, Receptor-associated protein (protein, UniProt P30533 35-357, looked up) Alpha-2-macroglobulin …: YSREKNQPKPSPKRESGEEFRMEKLNQLWEKAQRLHLPPVRLAELHADLKIQERDELAWKKLKLDGLDEDGEKEARLIRNLNVILAKYGLDGKKDARQVTSNSLSGTQEDGLDDPRLEKLWHKAKTSGKFSGEELDKLWREFLHHKEKVHEYNVLLETLSRTEEIHENVISPSDLSDIKGSVLHSRHTELKEKLRSINQGLDRLRRVSHQGYSTEAEFEEPRVIDLWDLAQSANLTDKELEAFREELKHFEAKIEKHNHYQKQLEIAHEKLRHAESVGDGERVSRSREKHALLEGRTKELGYTVKKHLQDLSGRISRARHNEL",surface GluR1,[14],without modifying
same,surface abundance of neuroproteasomes,[14],reduced
same,surface localization of Lrp1,[14],rapidly decreased
same,susceptibility of neurons to Tau aggregation,[15],renders neurons more susceptible to Tau aggregation
